Results reported in ChEMBL document CHEMBL1141088, “A new pyridazine series of GABAA alpha5 ligands” (J Med Chem, 2005).

Columns and labels:
[1] = target: T1, GABA-A receptor; alpha-3/beta-3/gamma-2 (Homo sapiens, UniProt P18507+P28472+P34903); test: Displacement of [3H]-Ro- 15-1788 binding from human recombinant Gamma-aminobutyric acid A receptor alpha-3-beta-3-gamma-2 expressed in mouse fibroblast L(tk-) cells (30 min at 24 degrees C, pH 7.4); format: cell-based
T1 sequence (P18507 whole entry): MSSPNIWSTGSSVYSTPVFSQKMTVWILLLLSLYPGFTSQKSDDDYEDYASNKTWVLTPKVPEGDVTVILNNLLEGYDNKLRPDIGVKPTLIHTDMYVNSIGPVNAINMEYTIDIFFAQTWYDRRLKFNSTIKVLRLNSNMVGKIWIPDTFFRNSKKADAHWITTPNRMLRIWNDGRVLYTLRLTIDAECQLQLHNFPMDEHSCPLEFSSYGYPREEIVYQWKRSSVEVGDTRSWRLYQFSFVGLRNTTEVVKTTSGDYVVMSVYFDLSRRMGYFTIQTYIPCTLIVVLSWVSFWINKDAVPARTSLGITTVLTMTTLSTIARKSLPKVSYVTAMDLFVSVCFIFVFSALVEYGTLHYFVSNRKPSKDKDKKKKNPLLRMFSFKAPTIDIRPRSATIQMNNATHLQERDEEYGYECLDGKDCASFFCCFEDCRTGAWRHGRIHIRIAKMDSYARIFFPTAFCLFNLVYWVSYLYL
T1 sequence (P28472 whole entry): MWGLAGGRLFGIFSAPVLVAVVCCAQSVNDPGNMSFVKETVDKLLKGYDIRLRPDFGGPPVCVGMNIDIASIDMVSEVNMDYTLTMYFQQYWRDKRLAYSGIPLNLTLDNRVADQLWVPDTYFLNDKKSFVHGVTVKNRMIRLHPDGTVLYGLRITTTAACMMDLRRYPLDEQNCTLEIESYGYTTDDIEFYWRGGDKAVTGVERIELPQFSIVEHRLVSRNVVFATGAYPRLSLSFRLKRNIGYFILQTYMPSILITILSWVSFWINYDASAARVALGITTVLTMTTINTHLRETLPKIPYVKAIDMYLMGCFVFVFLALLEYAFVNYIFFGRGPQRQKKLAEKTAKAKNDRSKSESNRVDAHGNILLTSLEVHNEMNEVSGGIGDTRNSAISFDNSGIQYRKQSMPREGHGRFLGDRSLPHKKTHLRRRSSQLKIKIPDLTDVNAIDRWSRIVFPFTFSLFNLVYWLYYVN
T1 sequence (P34903 whole entry): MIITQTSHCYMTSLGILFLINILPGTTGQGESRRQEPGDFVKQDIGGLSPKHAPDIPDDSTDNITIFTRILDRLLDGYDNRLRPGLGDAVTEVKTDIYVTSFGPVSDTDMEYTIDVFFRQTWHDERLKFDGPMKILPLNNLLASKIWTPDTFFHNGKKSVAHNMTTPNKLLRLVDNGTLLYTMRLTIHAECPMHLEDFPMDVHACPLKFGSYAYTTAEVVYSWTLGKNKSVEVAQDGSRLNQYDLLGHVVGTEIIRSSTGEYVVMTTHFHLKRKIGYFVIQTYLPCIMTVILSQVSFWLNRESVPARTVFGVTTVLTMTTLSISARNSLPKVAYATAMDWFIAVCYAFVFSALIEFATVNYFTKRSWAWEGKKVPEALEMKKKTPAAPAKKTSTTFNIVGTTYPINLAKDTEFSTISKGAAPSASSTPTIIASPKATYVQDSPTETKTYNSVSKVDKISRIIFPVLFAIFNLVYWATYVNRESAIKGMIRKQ
Procedure, shortened: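 Membranes from L(tk-) cells stably expressing human α1, α3 or α5 β3γ2 in 50 mM Tris pH 7.4. [3H]Ro15-1788 at 1.8 nM final, 30 min at 24 °C. Nonspecific binding set with 10 µM flunitrazepam, total binding in 0.1% DMSO. Filtration, scintillation counting. Ki is mean ± SEM of ≥3 independent determinations.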

[2] = Half life of compound determined after iv administration at 1 mg/kg dose as a solution(1 mg/mL) in a PEG 300:H2O(3:1); format: ADME, organism-based; parameters: dose 1 mg/kg, route intravenous; settings: rat, in vivo
Procedure, shortened: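 Single rat, cannulated, given 100 units heparin, recovered 48 h, fasted overnight. Dosed 1 mg/kg iv bolus (1 mL/kg) in PEG 300:water 3:1. Serial blood sampled to 6 h and plasma analysed by LC-MS/MS with diazepam internal standard. Cl in mL/min/kg from plasma, T1/2 in hours from 1–3 h data, Vdss in L/kg.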

[3] = target: T2, GABA-A receptor; alpha-5/beta-3/gamma-2 (Homo sapiens) (UniProt P18507+P28472+P31644); test: Efficacy at GABAA alpha-5-beta-3-gamma-2 receptor expressed in mouse fibroblast L(tk-) cells measured at 300 nM derived from at least three plates/day screened over a minimum of 2 days; format: functional, cell-based
Procedure, shortened: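 FRET membrane-potential (VIPR) assay in L(tk-) cells with receptor expression induced 24 h by 1 µM dexamethasone. Dye-loaded 30 min in low-Cl- HEPES buffer pH 7.4: 4 µM CC2-DMPE, 1 µM DiSBAC2(3), 0.5 mM tartrazine. Basal read 8 s, compound at 300 nM, half-maximal GABA 22 s later, 1 Hz reads. Background-subtracted 460/580 nm ratio, normalized to DMCM as -100%.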

[4] = target: GABA-A receptor; alpha-1/beta-3/gamma-2 (Homo sapiens) (UniProt P14867+P18507+P28472); test: Maximum inhibition of GABA EC20 response at GABA-A receptor alpha-1-beta-3-gamma-2, n=4; format: protein-complex assay
Procedure, shortened: (§1)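 Whole-cell patch clamp of L(tk-) cells stably expressing human α1, α3 or α5 β3γ2s, perfused with bicarbonate saline pH 7.2, CsCl pipette solution pH 7.3. Drugs applied by double-barrelled pipette; GABA in 5 s pulses at 30 s intervals. Modulation measured against a GABA EC20 set for each cell; curves fitted to a Hill equation.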

[5] = target: T3, GABA-A receptor; alpha-5/beta-3/gamma-2 (Homo sapiens, UniProt P18507+P28472+P31644); test: Negative logarithm of effective concentration against GABA-A alpha-5-beta-3-gamma-2 receptor; format: protein-complex assay; procedure, shortened: as §1
T3 sequence (P18507 whole entry): T1 sequence (P18507 whole entry)
T3 sequence (P28472 whole entry): T1 sequence (P28472 whole entry)
T3 sequence (P31644 whole entry): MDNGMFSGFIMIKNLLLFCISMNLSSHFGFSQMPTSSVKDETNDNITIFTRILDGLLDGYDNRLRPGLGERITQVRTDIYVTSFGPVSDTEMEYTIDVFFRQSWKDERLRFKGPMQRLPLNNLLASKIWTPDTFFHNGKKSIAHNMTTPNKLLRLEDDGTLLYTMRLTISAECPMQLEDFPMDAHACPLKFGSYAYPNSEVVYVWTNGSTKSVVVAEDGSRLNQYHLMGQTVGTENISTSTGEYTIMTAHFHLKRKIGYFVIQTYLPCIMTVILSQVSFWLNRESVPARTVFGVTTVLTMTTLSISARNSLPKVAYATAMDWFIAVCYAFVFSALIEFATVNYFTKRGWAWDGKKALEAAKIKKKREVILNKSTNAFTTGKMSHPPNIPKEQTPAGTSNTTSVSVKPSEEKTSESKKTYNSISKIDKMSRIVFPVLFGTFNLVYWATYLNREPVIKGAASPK

[6] = target: T2, GABA-A receptor; alpha-5/beta-3/gamma-2 (Homo sapiens); test: Maximum inhibition of GABA EC20 response at GABA-A receptor alpha-5-beta-3-gamma-2, n=4; format: protein-complex assay; procedure, shortened: as §1

Ki [1]: 14 nM
half-life [2]: 36 min
Efficacy [3]: -32
Maximum inhibition [4]: -23%
EC50 [5]: 7.41 nM
Maximum inhibition [6]: -37%
Compound: N#Cc1cccc(-c2cnnc(-c3ccccc3)c2)c1
